Screens as filed in PubChem BioAssay.
PAFAH1B2 inh – PAFAH1B2 enzyme inhibitors, primary screen, biochemical, fluorescence polarization, human; Platelet-activating factor acetylhydrolase IB subunit alpha2 (Homo sapiens), P68402; recombinant PAFAH1B2, FP-rhodamine activity probe; inhibition, % at 3.39 µM; 1.2% of 340,000 active;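 active = inhibition above the mean of all tested compounds plus 3 SD, cut at about 24% in these data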;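 also: 0% = enzyme with DMSO and 100% = wells lacking PAFAH1B2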
Apaf1 inhib – inhibitors of human Apaf-1 apoptosome, primary screen, biochemical, DEVD-Rh110 fluorescence, uHTS; Apoptotic protease-activating factor 1 (Homo sapiens), O14727; reconstituted apoptosome caspase-3 activity; inhibition, % at 20 µM; 0.71% of 330,000 active; AID 489030, 2010; active = inhibition of at least 40% at 20 µM;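 also: plate controls were DMSO wells for no effect and DEVD-CHO caspase inhibitor wells for full effect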
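Material: reconstituted apoptosome with Apaf-1, cytochrome c, caspase-9, procaspase-3, dATP; medium: pH 7.5 Hepes buffer with CHAPS, BSA, DTT; also added: cytochrome c and DEVD-Rh110 substrate; timing: 30 min plus 50 min, RT; signal: Rh110 fluorescence intensity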
PAFAH2 FP inh – PAFAH2 enzyme inhibitors, primary screen, biochemical, fluorescence polarization, human | Platelet-activating factor acetylhydrolase 2, cytoplasmic (Homo sapiens), Q99487 | 0.99% of 340,000 active | inhibition, % at 3.39 µM | AID 492956, 2010 | recombinant PAFAH2, FP-rhodamine activity probe;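 active = inhibition above the mean over all tested compounds plus 3 SD, cut at about 30% in these data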;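 also: inhibitors block probe labeling of enzyme so polarization drops; 0% = enzyme with DMSO and 100% = wells lacking PAFAH2 protein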
PAFAH1B3 inh – PAFAH1B3 enzyme inhibitors, primary screen, biochemical, fluorescence polarization, human; Platelet-activating factor acetylhydrolase IB subunit alpha1 (Homo sapiens), Q15102; 0.28% of 340,000 active; recombinant PAFAH1B3, FP-rhodamine probe; inhibition, % at 3.39 µM;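 active = inhibition above the screen-wide average of all tested compounds plus 3 SD, cut at about 25% in these data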;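 also: 0% = enzyme with DMSO only and 100% = wells lacking PAFAH1B3 protein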
TDP2 inh – human TDP2 enzyme inhibitors, primary screen, biochemical, epi absorbance, recombinant enzyme; Tyrosyl-DNA phosphodiesterase 2 (Homo sapiens), O95551; T5PNP hydrolysis, p-nitrophenol absorbance 415 nm; inhibition, % at 12.8 µM; 0.34% of 370,000 active; AID 720702, 2013;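 active = inhibition above the mean of all tested compounds plus 3 SD, set per campaign, cut at about 25% in these data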;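 also: 0% = DMSO with enzyme and 100% = buffer with substrate but no TDP2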
Target sequence (O95551 whole entry, looked up): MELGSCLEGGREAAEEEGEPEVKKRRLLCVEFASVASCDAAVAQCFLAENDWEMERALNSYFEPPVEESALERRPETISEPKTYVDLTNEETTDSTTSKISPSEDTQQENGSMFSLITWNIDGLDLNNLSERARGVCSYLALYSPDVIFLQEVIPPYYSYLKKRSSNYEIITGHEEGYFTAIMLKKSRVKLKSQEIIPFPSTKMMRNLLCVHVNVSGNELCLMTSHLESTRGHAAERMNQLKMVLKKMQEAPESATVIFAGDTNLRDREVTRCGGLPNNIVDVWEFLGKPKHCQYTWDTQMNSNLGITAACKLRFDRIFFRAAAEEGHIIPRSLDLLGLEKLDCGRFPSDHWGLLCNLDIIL
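Assay system: Recombinant human TDP2 | Quantity: 120 nM TDP2 per well | Incubation: 2 h at 37 °C | Signal: Epi absorbance | Evaluation: Percent inhibition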
* = called active by the depositor; . = not tested or not shown. Shown are actives, neighbours in structure and some others; about 2.3% of the full set was active somewhere.

SMILES	PAFAH1B2 inh	Apaf1 inhib	PAFAH2 FP inh	PAFAH1B3 inh	TDP2 inh
Cc1csc(SCC(=O)NCCc2ccc(Cl)cc2)n1	32.5*	1.3	3.6	8.8	0.5
O=C(NNS(=O)(=O)c1ccc(Br)cc1)c1ccccc1-n1cccc1	29.4*	7.9	3.1	8.4	-0.1
O=[N+]([O-])c1cc(C(F)(F)F)ccc1Sc1nccn1Cc1ccccc1	70.1*	4.9	3.0	9.4	-1.4
O=C(NC1CC1c1ccccc1)N1CCC(c2nc3ccc(Cl)cc3[nH]2)CC1 (stereo not drawn)	.	.	.	.	4.8
COc1cc(C2Nc3cccc4cccc(c34)N2)cc(OC)c1OC(C)=O	7.2	40.6*	-8.3	31.8*	-2.9
COc1ccc(N2CCN(C(=O)c3ccc(CSc4ccccc4)cc3)CC2)cc1	25.9*	15.2	1.9	5.0	-9.7
C=CC[C@@H](CC(=O)N(CCO)Cc1ccccc1)C(=O)N[C@H](C)COC(=O)[C@@H](CC=C)Cc1ccc(F)cc1	10.9	22.9	13.0	7.2	-2.6
Cc1ccc(SCc2ccc(C(=O)Nc3cc([N+](=O)[O-])ccc3C)cc2)cc1	29.2*	0.7	-0.1	8.0	-17.9
Cc1ccc(SCc2ccc(C(=O)Nc3cccc([N+](=O)[O-])c3)cc2)cc1	4.9	5.2	0.1	3.8	6.9
Cc1nc2cc(C(=O)OCC(=O)NC34CC5CC(CC(C5)C3)C4)ccc2n1-c1ccccc1	3.7	13.6	83.3*	6.7	-7.9
Cc1nc2ccc(NC(=O)c3ccc(F)cc3F)cc2c(=O)[nH]1	.	.	.	.	1.8
O=C(NC(=S)NNC(=O)c1ccccc1O)c1cccnc1	19.2	0.8	59.9*	25.5*	-7.8
COC(=O)C1CN(Cc2ccc(OC)cc2)CCS(=O)(=O)N1Cc1ccc(Cl)cc1 (stereo not drawn)	.	.	.	.	-10.1
COc1ccc(NC(=O)Nc2ccc3oc(C)nc3c2)cc1	4.9	1.1	3.6	8.9	5.8
O=C(NC(=S)Nn1cnc2c(cnn2-c2ccccc2)c1=O)c1ccc(Oc2ccccc2)cc1	2.0	40.7*	-1.3	-0.1	-0.8
CC(NCCS(=O)(=O)c1ccc(Cl)cc1)c1cccc(Cl)c1 (stereo not drawn)	24.2*	11.7	6.8	13.4	8.9
Cc1ccc(S(=O)(=O)Nc2nc(C)c(C(=O)NNS(=O)(=O)c3cc(C)ccc3C)s2)cc1	27.8*	1.4	12.9	8.6	16.4
Cc1ccc(S(=O)(=O)N2CCCC2C(c2ccccc2O)c2cn(C)c3ccccc23)cc1 (stereo not drawn)	.	.	.	.	5.4
CCN1/C(=C/C=C/C=C/c2sc3ccccc3[n+]2CC)Sc2ccccc21	.	79.8*	.	.	.
Cc1ccc(NC(=O)NNC(=O)CSC2CCc3ccccc32)c(C)c1 (stereo not drawn)	.	.	.	.	4.4
O=C(NN=Cc1ccc2c(c1)OCO2)NN=Cc1ccc2c(c1)OCO2	6.9	.	3.0	3.4	-1.6
Cc1ccc(S(=O)(=O)Oc2cccc(/C=N/Nc3ccc(C(=O)O)cc3)c2)cc1	21.0	-20.3	14.3	9.8	6.2
N#C/C(=C(/O)c1ccccc1F)c1nc2cc(C(F)(F)F)ccc2s1	82.2*	-4.7	24.6	11.2	0.1
